Assays:
Cavia porcellus = organism: Cavia porcellus; test: Positive inotropic effect was determined by measuring force of contraction of papillary muscle in guinea pig at a driving rate of 1.0 Hz; type: functional, Muscle tissue
In short: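 Isolated guinea pig papillary muscle paced at 1.0 Hz in Krebs-Henseleit solution (Ca2+ 3.2 mM, 30 °C). Compounds added cumulatively to the bath every 20 min. Contraction force recorded on oscillographic paper. pD2 = molar concentration giving 50% of maximum positive inotropic effect, read from concentration-response curves in five to six muscles; mean reported.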

[1] = Lethal dose in guinea pig; type: toxicity, organism-based, Cavia porcellus; conditions: in vivo
In short: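 Male Hartley guinea pigs of about 350 g. LD50 determined by the up-and-down method.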

Compound CCCCCC(=O)O[C@@H]1C2CCC3[C@@](C)(O)C4CC(O)C(C)(C)C4(O)C(O)C[C@]31C[C@@]2(C)O (stereo not given in full) has a pD2 (Cavia porcellus) of 5.75 and an LD50 [1] of 0.34 mg/kg.

CCCCC(=O)O[C@@H]1C2CCC3[C@@](C)(O)C4CC(O)C(C)(C)C4(O)C(O)C[C@]31C[C@@]2(C)O (stereo not given in full) gave a pD2 (Cavia porcellus) of 6.41 and an LD50 [1] of 0.17 mg/kg.

Work on CC(=O)O[C@@H]1C2CCC3[C@@](C)(O)C4CC(O)C(C)(C)C4(O)C(O)C[C@]31C[C@@]2(C)O (stereo not given in full) yielded a pD2 (Cavia porcellus) of 6.31 and an LD50 [1] of 1.3 mg/kg.

With CCC(=O)O[C@@H]1C2CCC3[C@@](C)(O)C4CC(O)C(C)(C)C4(O)C(O)C[C@]31C[C@@]2(C)O (stereo not given in full) the pD2 (Cavia porcellus) was 6.67 and the LD50 [1] was 0.044 mg/kg.

CC(C)(C)C(=O)O[C@@H]1C2CCC3[C@@](C)(O)C4CC(O)C(C)(C)C4(O)C(O)C[C@]31C[C@@]2(C)O (stereo not given in full) gave a pD2 (Cavia porcellus) of 5.78 and an LD50 [1] of 0.36 mg/kg.

For CC1(C)C(O)CC2C1(O)C(O)C[C@]13C[C@@](C)(O)C(CCC1[C@@]2(C)O)[C@H]3OC(=O)CCCl (stereo not given in full), the pD2 (Cavia porcellus) was 6.96 and the LD50 [1] was 0.17 mg/kg.

CC1(C)[C@@H](O)C[C@@H]2[C@]1(O)[C@H](O)C[C@]13C[C@@](C)(O)[C@H](CCC1[C@@]2(C)O)[C@H]3O[C@H]1O[C@@H](CO)[C@H](O)[C@@H](O)[C@@H]1O (stereo not given in full) gave a pD2 (Cavia porcellus) of under 4 and an LD50 [1] of under 6 mg/kg.

CC1(C)C(O)CC2C1(O)C(O)C[C@]13C[C@@](C)(O)C(CCC1[C@@]2(C)O)[C@H]3OC(=O)C1CCCCC1 (stereo not given in full) gave a pD2 (Cavia porcellus) of 6.17 and an LD50 [1] of 0.31 mg/kg.

CC1(C)C(O)CC2C1(O)C(O)C[C@]13C[C@@](C)(O)C(CCC1[C@@]2(C)O)[C@H]3O (stereo not given in full) gave a pD2 (Cavia porcellus) of 6.15 and an LD50 [1] of 0.45 mg/kg.

Compound CCCCCCC(=O)O[C@@H]1C2CCC3[C@@](C)(O)C4CC(O)C(C)(C)C4(O)C(O)C[C@]31C[C@@]2(C)O (stereo not given in full) has a pD2 (Cavia porcellus) of 5.32.

Compound CCCC(=O)O[C@@H]1C2CCC3[C@@](C)(O)C4CC(O)C(C)(C)C4(O)C(O)C[C@]31C[C@@]2(C)O (stereo not given in full) has a pD2 (Cavia porcellus) of 6.81 and an LD50 [1] of 0.12 mg/kg.

In the case of CC1(C)C(O)CC2C1(O)C(O)C[C@]13C[C@@](C)(O)C(CCC1[C@@]2(C)O)[C@H]3OC(=O)c1ccccc1 (stereo not given in full), the pD2 (Cavia porcellus) is reported as 5.79 and the LD50 [1] is reported as 1.35 mg/kg.

Work on CC(O)C(=O)O[C@@H]1C2CCC3[C@@](C)(O)C4CC(O)C(C)(C)C4(O)C(O)C[C@]31C[C@@]2(C)O (stereo not given in full) yielded a pD2 (Cavia porcellus) of 6.54 and an LD50 [1] of 0.08 mg/kg.
